Laboratory results: ChEMBL document CHEMBL1126943, “N-substituted dibenzoxazepines as analgesic PGE2 antagonists” (J Med Chem, 1993)
Several values for one entry are separate records, joined by “and”; a condition that tells them apart may be missing. Equal entries are not always repeated. Activity calls are given as the source filed them. No cut-off for these calls is given here.

Experiments:
Mus musculus [1] = assay: Antinociception at dosage of 30 mg/kg administered in 10 mice.; type: functional
How it was run: (§1)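 Male albino CD-1 mice, 20–30 g, were given test compound sc or ig (0.1 mL/10 g) at 30 mg/kg. After 25 min they received 0.025% (w/v) phenylbenzoquinone ip. Writhes were counted for 10 min, starting 5 min later. A mouse counted as protected if its writhes were ≤ half the median of that day's saline group. The result is the number of mice protected.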

Cavia porcellus [2] = species on record: Cavia porcellus; assay: Antinociceptive activity against PGE-2 in guinea pig ileum at 3 uM; inactive; type: functional, organism-based
Mus musculus [3] = assay: Effective dose required for writhing response in mouse […] on ig administration; type: functional; conditions: po
How it was run: (§2)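 In the mouse phenylbenzoquinone writhing test, male CD-1 mice (20–30 g) were dosed ig or sc. After 25 min, 0.025% phenylbenzoquinone was given ip, and writhes were counted over 10 min beginning 5 min later. Protection meant ≤ half the saline median. The ED50 is the dose protecting 50% of mice, with 95% confidence limits from maximum likelihood.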

Cavia porcellus [4] = species on record: Cavia porcellus; assay: Antinociceptive activity against PGE-2 in guinea pig ileum at 3 uM; type: functional; conditions: read-out: pA2 (converted)
How it was run: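 Ileum segments (2 cm) from male Hartley guinea pigs were held in modified Tyrode with atropine (0.14 μM) and pyrilamine (2.5 μM), at 37 °C under 95% O2/5% CO2 and 1 g tension. PGE2 concentration–response curves (2 min per dose) were run without and then with test compound. pA2 was calculated from the dose ratio at 3 μM compound.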

Mus musculus [5] = assay: Effective dose required for writhing response in mouse […] on sc administration; type: functional; how it was run: as §2
Mus musculus [6] = assay: Compound was evaluated for antinociception at dosage of 30 mg/kg administered in 9 mice; type: functional; how it was run: as §1

Cl.O=C(CCCc1ccccn1)NNC(=O)N1Cc2ccccc2Oc2ccc(Cl)cc21
No. of mice (Mus musculus [1]; 30 mg/kg): 4 and 5

Cl.O=C(NNC(=O)N1Cc2ccccc2Oc2ccc(Cl)cc21)c1cccnc1
No. of mice (Mus musculus [1]; 30 mg/kg): 3 and 1
pA2 (Cavia porcellus [2]): inactive

Cl.O=C(CCc1ccncc1)NNC(=O)N1Cc2ccccc2Oc2ccc(Cl)cc21
ED50 (Mus musculus [3]): 6.8 mg/kg
Kb (Cavia porcellus [4]): 316 nM
ED50 (Mus musculus [5]): 6.3 mg/kg

Cl.O=C(NNC(=O)C(F)(F)C(O)c1ccccn1)N1Cc2ccccc2Oc2ccc(Cl)cc21 (stereo not given)
ED50 (Mus musculus [3]): 9.1 mg/kg
Kb (Cavia porcellus [4]): 31.6 nM
ED50 (Mus musculus [5]): 7.1 mg/kg

Cl.O=C(Cc1ccccn1)NNC(=O)N1Cc2ccccc2Oc2ccc(Cl)cc21
No. of mice (Mus musculus [1]): 2
pA2 (Cavia porcellus [2]): inactive

Cl.O=C(Cc1cccnc1)NNC(=O)N1Cc2ccccc2Oc2ccc(Cl)cc21
No. of mice (Mus musculus [1]; 30 mg/kg): 3 and 5

O=C(CCc1cc[n+]([O-])cc1)NNC(=O)N1Cc2ccccc2Oc2ccc(Cl)cc21
No. of mice (Mus musculus [1]): 5

CC(=O)NNC(=O)N1Cc2ccccc2Oc2ccc(Cl)cc21
Kb (Cavia porcellus [4]): 3160 nM

Cl.O=C(/C=C/c1ccccn1)NNC(=O)N1Cc2ccccc2Oc2ccc(Cl)cc21
No. of mice (Mus musculus [1]; 30 mg/kg): 1 and 2
pA2 (Cavia porcellus [2]): inactive

O=C(Cc1ccccc1)NNC(=O)N1Cc2ccccc2Oc2ccc(Cl)cc21
Kb (Cavia porcellus [4]): 1000 nM

CC(C)Cc1ccc(C(C)C(=O)O)cc1 (stereo not given) [IBUPROFEN]
ED50 (Mus musculus [3]): 4.8 mg/kg

Cl.O=C(CCc1cccnc1)NNC(=O)N1Cc2ccccc2Oc2ccc(Cl)cc21
No. of mice (Mus musculus [1]; 30 mg/kg): 6 and 5

O=C(CCCc1ccncc1)NNC(=O)N1Cc2ccccc2Oc2ccc(Cl)cc21
No. of mice (Mus musculus [1]): 6
ED50 (Mus musculus [5]): 9.7 mg/kg

CCCC(=O)NNC(=O)N1Cc2ccccc2Oc2ccc(Cl)cc21
Kb (Cavia porcellus [4]): 1000 nM

O=C(CCCCCl)NNC(=O)N1Cc2ccccc2Oc2ccc(Cl)cc21 [PINADOLINE]
Kb (Cavia porcellus [4]): 631 nM

Cl.O=C(Cc1ccncc1)NNC(=O)N1Cc2ccccc2Oc2ccc(Cl)cc21
No. of mice (Mus musculus [1]): 1
No. of mice (Mus musculus [6]): 3

O=C(/C=C/c1cccnc1)NNC(=O)N1Cc2ccccc2Oc2ccc(Cl)cc21
No. of mice (Mus musculus [1]; 30 mg/kg): 6 and 5

Cl.O=C(CCc1ccccn1)NNC(=O)N1Cc2ccccc2Oc2ccc(Cl)cc21
ED50 (Mus musculus [3]): 5.8 mg/kg
Kb (Cavia porcellus [4]): 398 nM
ED50 (Mus musculus [5]): 9.8 mg/kg

CCCCCC(=O)NNC(=O)N1Cc2ccccc2Oc2ccc(Cl)cc21
Kb (Cavia porcellus [4]): 251 nM

CC(=O)Oc1ccccc1C(=O)O [ASPIRIN]
ED50 (Mus musculus [3]): 42.3 mg/kg

Cl.O=C(NNC(=O)C(F)(F)C(O)c1ccncc1)N1Cc2ccccc2Oc2ccc(Cl)cc21 (stereo not given)
ED50 (Mus musculus [3]): 12.3 mg/kg
No. of mice (Mus musculus [1]): 5

O=C(CCc1cccc[n+]1[O-])NNC(=O)N1Cc2ccccc2Oc2ccc(Cl)cc21
No. of mice (Mus musculus [1]; 30 mg/kg): 1 and 3

Cl.O=C(NNC(=O)N1Cc2ccccc2Oc2ccc(Cl)cc21)c1ccncc1
No. of mice (Mus musculus [1]; 30 mg/kg): 1 and 2
pA2 (Cavia porcellus [2]): inactive

Cl.O=C(/C=C/c1ccncc1)NNC(=O)N1Cc2ccccc2Oc2ccc(Cl)cc21
No. of mice (Mus musculus [1]; 30 mg/kg): 2 and 4

Cl.O=C(NNC(=O)N1Cc2ccccc2Oc2ccc(Cl)cc21)c1ccccn1
No. of mice (Mus musculus [1]; 30 mg/kg): 3 and 2
pA2 (Cavia porcellus [2]): inactive

Cl.O=C(NNC(=O)C(F)(F)Cc1ccccn1)N1Cc2ccccc2Oc2ccc(Cl)cc21
ED50 (Mus musculus [3]): 9.7 mg/kg
